# pEC50, pKi: −log10 of the molar value.
# Assays:
# [1] = target: GABA-A receptor; anion channel; assay: Binding affinity was determined by displacement of [3H]flumazenil from rat cortex homogenates; format: functional
# How it was run: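 Displacement of [3H]flumazenil from rat cortex homogenates. Values are averages (±SD); some analogues were run once as a single set of triplicates. NA means an IC50 was not achieved at the highest dose tested.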
# [2] = target: T1, Gamma-aminobutyric acid receptor subunit alpha-2 (Homo sapiens, UniProt P47869); assay: Effective concentration against gamma-aminobutyric acid (GABA) A receptor, alpha 2; set-up: species or system Xenopus laevis
# T1 sequence (P47869 whole entry): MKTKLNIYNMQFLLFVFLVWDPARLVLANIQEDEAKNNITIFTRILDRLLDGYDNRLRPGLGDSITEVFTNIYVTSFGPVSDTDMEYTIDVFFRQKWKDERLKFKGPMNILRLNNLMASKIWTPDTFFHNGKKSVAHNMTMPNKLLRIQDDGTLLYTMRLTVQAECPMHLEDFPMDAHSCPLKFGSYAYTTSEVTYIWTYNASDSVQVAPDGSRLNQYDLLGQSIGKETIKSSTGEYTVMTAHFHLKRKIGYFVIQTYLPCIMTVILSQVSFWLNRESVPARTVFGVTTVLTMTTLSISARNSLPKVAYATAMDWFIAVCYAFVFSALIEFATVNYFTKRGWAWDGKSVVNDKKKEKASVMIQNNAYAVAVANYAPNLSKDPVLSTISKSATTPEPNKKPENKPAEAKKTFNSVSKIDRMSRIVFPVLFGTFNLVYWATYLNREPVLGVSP
# How it was run: (§1)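 Xenopus laevis oocytes were injected with human cRNA for the α, β and γ subunits needed to express each receptor subtype (α1, α2, α3 or α5). Electrophysiological recording was used to read potentiation, and the effective concentration and maximal percent potentiation were derived from it.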
# [3] = target: T2, Gamma-aminobutyric acid receptor subunit alpha-1 (Homo sapiens, UniProt P14867); assay: Effective concentration against gamma-aminobutyric acid (GABA) A receptor, alpha 1; set-up: species or system Xenopus laevis; how it was run: as §1
# T2 sequence (P14867 whole entry): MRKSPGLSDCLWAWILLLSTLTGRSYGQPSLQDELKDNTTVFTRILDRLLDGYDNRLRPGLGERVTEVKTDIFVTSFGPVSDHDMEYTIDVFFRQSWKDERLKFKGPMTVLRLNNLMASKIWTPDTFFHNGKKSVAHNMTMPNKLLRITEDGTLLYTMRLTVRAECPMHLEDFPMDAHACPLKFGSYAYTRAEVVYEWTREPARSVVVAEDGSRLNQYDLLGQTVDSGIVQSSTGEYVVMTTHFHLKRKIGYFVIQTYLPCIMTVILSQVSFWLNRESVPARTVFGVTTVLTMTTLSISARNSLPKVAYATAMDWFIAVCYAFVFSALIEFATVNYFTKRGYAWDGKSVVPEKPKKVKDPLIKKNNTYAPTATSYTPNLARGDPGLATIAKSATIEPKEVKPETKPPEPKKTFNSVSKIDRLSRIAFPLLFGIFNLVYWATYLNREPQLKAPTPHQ
# [4] = target: T3, Gamma-aminobutyric acid receptor subunit alpha-2 (Homo sapiens) (UniProt P47869); assay: Maximum percent potentiation against gamma-aminobutyric acid (GABA) A receptor, alpha 2; conditions: Xenopus laevis; how it was run: as §1
# T3 sequence (whole entry): T1 sequence (P47869 whole entry)
# [5] = target: T4, Gamma-aminobutyric acid receptor subunit alpha-5 (Homo sapiens) (UniProt P31644); assay: Maximum percent potentiation against gamma-aminobutyric acid (GABA) A receptor, alpha 5; conditions: Xenopus laevis; how it was run: as §1
# T4 sequence (whole entry): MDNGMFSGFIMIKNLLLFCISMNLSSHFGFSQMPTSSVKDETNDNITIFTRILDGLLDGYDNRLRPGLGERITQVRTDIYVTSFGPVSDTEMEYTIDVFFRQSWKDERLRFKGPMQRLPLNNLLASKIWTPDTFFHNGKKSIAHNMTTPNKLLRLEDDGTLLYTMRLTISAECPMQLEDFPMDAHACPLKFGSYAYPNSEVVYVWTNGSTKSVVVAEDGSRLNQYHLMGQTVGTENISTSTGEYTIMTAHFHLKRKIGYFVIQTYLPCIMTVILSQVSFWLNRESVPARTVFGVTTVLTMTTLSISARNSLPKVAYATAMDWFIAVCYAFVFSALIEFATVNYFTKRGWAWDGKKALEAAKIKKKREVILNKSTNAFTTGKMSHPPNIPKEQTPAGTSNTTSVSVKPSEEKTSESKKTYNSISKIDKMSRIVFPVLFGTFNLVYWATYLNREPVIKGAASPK
# [6] = target: T5, Gamma-aminobutyric acid receptor subunit alpha-1 (Homo sapiens) (UniProt P14867); assay: Maximum percent potentiation against gamma-aminobutyric acid (GABA) A receptor, alpha 1; conditions: Xenopus laevis; how it was run: as §1
# T5 sequence (whole entry): T2 sequence (P14867 whole entry)
# [7] = target: T6, Gamma-aminobutyric acid receptor subunit alpha-3 (Homo sapiens, UniProt P34903); assay: Effective concentration against gamma-aminobutyric acid (GABA) A receptor, alpha 3; set-up: species or system Xenopus laevis; how it was run: as §1
# T6 sequence (P34903 whole entry): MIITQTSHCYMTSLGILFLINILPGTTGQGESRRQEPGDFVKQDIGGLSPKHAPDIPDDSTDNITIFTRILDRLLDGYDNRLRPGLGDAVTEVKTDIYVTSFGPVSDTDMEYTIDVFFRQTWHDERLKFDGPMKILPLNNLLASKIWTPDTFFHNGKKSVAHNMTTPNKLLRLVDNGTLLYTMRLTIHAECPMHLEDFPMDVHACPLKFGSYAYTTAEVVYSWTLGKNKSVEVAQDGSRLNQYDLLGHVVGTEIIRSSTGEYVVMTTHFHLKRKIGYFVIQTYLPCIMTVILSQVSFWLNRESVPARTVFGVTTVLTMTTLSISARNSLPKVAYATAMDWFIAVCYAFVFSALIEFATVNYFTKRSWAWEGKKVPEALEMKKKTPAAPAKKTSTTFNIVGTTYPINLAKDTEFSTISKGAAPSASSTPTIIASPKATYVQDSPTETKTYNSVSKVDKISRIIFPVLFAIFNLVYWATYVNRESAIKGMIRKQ
# [8] = target: T7, Gamma-aminobutyric acid receptor subunit alpha-3 (Homo sapiens) (UniProt P34903); assay: Maximum percent potentiation against gamma-aminobutyric acid (GABA) A receptor, alpha 3; conditions: Xenopus laevis; how it was run: as §1
# T7 sequence (whole entry): T6 sequence (P34903 whole entry)
# [9] = target: T8, Gamma-aminobutyric acid receptor subunit alpha-5 (Homo sapiens, UniProt P31644); assay: Effective concentration against Gamma-aminobutyric acid A receptor, alpha 5; set-up: species or system Xenopus laevis; how it was run: as §1
# T8 sequence (P31644 whole entry): T4 sequence (whole entry)
smiles,measurement,setting,value
COc1ccc(-c2cn3c(O)nc4c(c3n2)CN(Cc2ccccc2)CC4)c(F)c1,pKi,[1],9.22
O=C(c1ccncc1)N1CCc2nc(O)n3cc(-c4ccccc4F)nc3c2C1,pKi,[1],6.91
COc1cccc(-c2cn3c(=O)[nH]c4c(c3n2)CN(Cc2ccccc2)CC4)c1,pEC50,[2],6.57
same,pKi,[1],8.64
same,pEC50,[3],7.09
CC(=O)N1CCc2nc(O)n3cc(-c4ccccc4F)nc3c2C1,Activity,[4],0%
same,Activity,[5],0%
same,Activity,[6],0%
same,pEC50,[7],7.15
same,Activity,[8],11%
same,pKi,[1],7.39
O=c1[nH]c2c(c3nc(-c4ccccc4F)cn13)CN(Cc1ccccc1)CC2,pEC50,[2],7.70
same,pEC50,[9],7.13
same,pEC50,[7],7.70
same,pKi,[1],8.89
same,pEC50,[3],7.74
Oc1nc2c(c3nc(-c4ccccc4F)cn13)CN(c1ncccn1)CC2,pEC50,[2],7.08
same,Activity,[4],44%
same,Activity,[5],0%
same,Activity,[6],0%
same,pEC50,[7],6.93
same,Activity,[8],35%
same,pKi,[1],6.88
Oc1nc2c(c3nc(-c4ccccc4F)cn13)CN(CC1CCCCC1)CC2,Activity,[4],71%
same,Activity,[5],101%
same,Activity,[6],114%
same,Activity,[8],115%
Oc1nc2c(c3nc(-c4ccccc4F)cn13)CN(Cc1ccccc1)CC2,Activity,[4],76%
same,Activity,[5],31%
same,Activity,[6],56%
same,Activity,[8],120%
CC(C)N1CCc2nc(O)n3cc(-c4ccccc4F)nc3c2C1,pKi,[1],7.29
C=CCN1CCc2nc(O)n3cc(-c4ccccc4F)nc3c2C1,Activity,[4],18%
same,Activity,[5],0%
same,Activity,[6],5%
same,Activity,[8],20%
C=CCN1CCc2[nH]c(=O)n3cc(-c4ccccc4F)nc3c2C1,pEC50,[2],6.55
same,pEC50,[7],6.46
same,pKi,[1],7.59
same,pEC50,[3],6.77
CC(c1ccccc1)N1CCc2nc(O)n3cc(-c4ccccc4F)nc3c2C1 (stereo unspecified),pKi,[1],8.54
COc1ccc(-c2cn3c(O)nc4c(c3n2)CN(C)CC4)c(F)c1,pKi,[1],7.35
CCN1CCc2nc(O)n3cc(-c4ccccc4F)nc3c2C1,Activity,[4],0%
same,Activity,[5],0%
same,Activity,[6],0%
same,pEC50,[7],6.03
same,Activity,[8],14%
same,pKi,[1],7.25
O=c1[nH]c2c(c3nc(-c4ccccc4F)cn13)CN(CC1CCCCC1)CC2,pEC50,[2],6.69
same,pEC50,[9],6.64
same,pEC50,[7],6.67
same,pKi,[1],9.05
same,pEC50,[3],6.90
Oc1nc2c(c3nc(-c4ccccc4F)cn13)CN(CCCc1ccccc1)CC2,pKi,[1],6.83
Oc1nc2c(c3nc(-c4cccc(Cl)c4)cn13)CN(Cc1ccccc1)CC2,pKi,[1],7.15
Oc1nc2c(c3nc(-c4ccccc4F)cn13)CN(Cc1c[nH]cn1)CC2,Activity,[4],58%
same,Activity,[5],44%
same,Activity,[6],40%
same,Activity,[8],49%
O=c1[nH]c2c(c3nc(-c4ccccc4F)cn13)CN(Cc1cccnc1)CC2,pEC50,[2],7.00
same,pEC50,[7],7.64
same,pKi,[1],8.85
same,pEC50,[3],7.25
COc1cccc(-c2cn3c(O)nc4c(c3n2)CN(Cc2ccccc2)CC4)c1,Activity,[4],115%
same,Activity,[6],123%
COc1ccc(-c2cn3c(=O)[nH]c4c(c3n2)CN(Cc2ccccc2)CC4)cc1,pEC50,[2],6.84
same,pKi,[1],8.59
same,pEC50,[3],7.55
CC(c1ccccc1F)N1CCc2nc(O)n3cc(-c4ccccc4F)nc3c2C1 (stereo unspecified),pKi,[1],8.77
COc1ccc(-c2cn3c(O)nc4c(c3n2)CN(C)CC4)cc1,pKi,[1],6.62
O=C(OCc1ccccc1)N1CCc2[nH]c(=O)n3cc(-c4ccccc4F)nc3c2C1,pEC50,[2],> 7.00
same,pEC50,[9],6.00
same,pKi,[1],7.41
same,pEC50,[3],> 7.00
Oc1nc2c(c3nc(-c4cc(F)cc(F)c4)cn13)CN(Cc1ccccc1)CC2,pKi,[1],7.14
O=C(c1ccccc1)N1CCc2nc(O)n3cc(-c4ccccc4)nc3c2C1,pKi,[1],6.52
CC(c1ccc(F)cc1)N1CCc2nc(O)n3cc(-c4ccccc4F)nc3c2C1 (stereo unspecified),pKi,[1],7.83
Oc1nc2c(c3nc(-c4cc(F)ccc4F)cn13)CN(Cc1ccccc1)CC2,pEC50,[2],6.73
same,Activity,[4],82%
same,Activity,[6],59%
same,pEC50,[3],7.44
CCOC(=O)N1CCc2nc(O)n3cc(-c4ccccc4F)nc3c2C1,pKi,[1],7.19
CCCC(=O)N1CCc2nc(O)n3cc(-c4ccccc4F)nc3c2C1,pKi,[1],6.58
Oc1nc2c(c3nc(-c4ccc(Cl)cc4)cn13)CN(Cc1ccccc1)CC2,pKi,[1],6.92
C[C@@H](c1ccccc1)N1CCc2nc(O)n3cc(-c4ccccc4F)nc3c2C1,pKi,[1],8.19
Oc1nc2c(c3nc(-c4ccc(F)cc4F)cn13)CN(Cc1ccccc1)CC2,Activity,[4],184%
same,Activity,[5],30%
same,Activity,[6],63%
same,Activity,[8],95%
Oc1nc2c(c3nc(-c4ccccc4F)cn13)CN(CCc1ccccc1)CC2,pKi,[1],7.08
CC(c1cccc(F)c1)N1CCc2nc(O)n3cc(-c4ccccc4F)nc3c2C1 (stereo unspecified),pKi,[1],8.08
O=C(c1ccccn1)N1CCc2nc(O)n3cc(-c4ccccc4F)nc3c2C1,pKi,[1],7.14
CN1CCc2nc(O)n3cc(-c4ccccc4F)nc3c2C1,Activity,[4],0%
same,Activity,[6],0%
O=c1[nH]c2c(c3nc(-c4cccc(F)c4)cn13)CN(Cc1ccccc1)CC2,pEC50,[2],6.81
same,pKi,[1],7.95
same,pEC50,[3],6.92
COc1ccccc1-c1cn2c(O)nc3c(c2n1)CN(Cc1ccccc1)CC3,pKi,[1],6.10
O=c1[nH]c2c(c3nc(-c4ccccc4)cn13)CN(Cc1ccccc1)CC2,pEC50,[2],6.74
same,pEC50,[3],7.77
O=C(c1cccnc1)N1CCc2nc(O)n3cc(-c4ccccc4F)nc3c2C1,pKi,[1],7.04
O=c1[nH]c2c(c3nc(-c4ccc(F)cc4)cn13)CN(Cc1ccccc1)CC2,pEC50,[2],6.61
same,pKi,[1],7.68
same,pEC50,[3],6.87
O=C(OCc1ccccc1)N1CCc2nc(O)n3cc(-c4ccccc4F)nc3c2C1,Activity,[4],8%
same,Activity,[5],3%
same,Activity,[6],5%
same,Activity,[8],0%
CCCCOC(=O)N1CCc2nc(O)n3cc(-c4ccccc4F)nc3c2C1,pKi,[1],6.64
CCC(=O)N1CCc2nc(O)n3cc(-c4ccccc4F)nc3c2C1,pEC50,[2],6.96
same,Activity,[4],22%
same,Activity,[5],0%
same,Activity,[6],12%
same,pEC50,[7],6.94
same,Activity,[8],9%
same,pKi,[1],6.67
same,pEC50,[3],7.02
Oc1nc2c(c3nc(-c4ccccc4)cn13)CN(Cc1ccccc1)CC2,Activity,[4],179%
same,Activity,[6],67%
O=C(c1ccccc1)N1CCc2nc(O)n3cc(-c4ccccc4F)nc3c2C1,pKi,[1],7.08
O=C(Cc1ccccc1)N1CCc2nc(O)n3cc(-c4ccccc4F)nc3c2C1,pKi,[1],6.41

# — ChEMBL document CHEMBL1135642, “Synthesis and biological evaluation of 7,8,9,10-tetrahydroimidazo[1,2-c]pyrido[3,4-e]pyrimdin-5(6H)-ones as functionally selective ligands of the benzodiazepine receptor site on the GABA(A) receptor” (J Med Chem, 2002)
